# Assay results collected from several papers.
# Protocols differ between the studies behind these lines.
Compound,system,conditions,Tmax
CCOc1cc2ncc(C#N)c(Nc3ccc(OCc4ccccn4)c(Cl)c3)c2cc1NC(=O)/C=C/[C@H]1CCCN1C,"human, plasma","oral, 80 mg, single dose",4.98 h
CCCCOC(=O)N1CCN(C(=O)[C@H](CP(=O)(O)O)NC(=O)c2cc(N3CC[C@H](OC)C3)nc(-c3ccccc3)n2)CC1,"human, plasma","subcutaneous, 16 mg, single dose",0.733 h
C=CC(=O)N1CCC(Oc2cc3c(Nc4ccc(Cl)c(Cl)c4F)ncnc3cc2OC)CC1,"human, plasma","oral, 16 mg, single dose, fasted",1.26 h
C#C[C@]1(COP(=O)(O)OP(=O)(O)OP(=O)(O)O)O[C@@H](n2cnc3c(N)nc(F)nc32)C[C@@H]1O,"human, plasma","oral, 400 mg, single dose",12.1 h
CC(C)(Sc1ccncc1-c1ccc(C#N)c2ccccc12)C(=O)O,"male human, plasma","oral, 40 mg, single dose, fasted, healthy volunteers",0.75 h
c1cnc2ccc(Nc3nc(NC4CC4)c4nc[nH]c4n3)cc2c1,"human, plasma","oral, 400 mg/m², patients",6.5 h
O=C(O)C[C@H](O)C[C@H](O)/C=C/c1c(C2CC2)nc2ccccc2c1-c1ccc(F)cc1,"human, plasma","oral, 2 mg, single dose, fasted, healthy volunteers, tablet",1.17 h
FC(F)(F)c1ccc(CNc2ccc(Cc3c[nH]c4ncc(Cl)cc34)cn2)cn1,"human, plasma","oral, 600 mg, single dose",2.5 h
COc1cc(N2CCC(N3CCN(C)CC3)CC2)ccc1Nc1ncnc(Nc2ccccc2S(=O)(=O)C(C)C)n1,"human, plasma","oral, 200 mg, multiple doses, patients",2.96 h
Oc1cc(O)c2c(c1)O[C@@H](c1ccc(O)c(O)c1)[C@@H](O)C2,"human, plasma","oral, 100 mg, single dose",1 h
C=CC(=O)N(C)CCOc1c(N)ncnc1-c1cc(F)cc(NC(=O)c2ccc(C3CC3)cc2F)c1C,"human, blood","oral, 15 mg, single dose, healthy volunteers",0.5 h
CCc1nc(C(N)=O)c(Nc2ccc(N3CCC(N4CCN(C)CC4)CC3)c(OC)c2)nc1NC1CCOCC1,"human, plasma","oral, 120 mg, multiple doses, patients",3.03 h
Cc1nc(NC(=O)N2CCC[C@H]2C(N)=O)sc1-c1ccnc(C(C)(C)C(F)(F)F)c1,"human, plasma","oral, 270 mg, patients",2.02 h
CCCOc1ccc([C@H]2CNC(=O)N2c2ccc3[nH]cnc3c2)cc1,"human, plasma","oral, 200 mg, single dose, fed, healthy volunteers",2 h
C[C@@]1(c2cc(NC(=O)c3ccc(C#N)cn3)ccc2F)C=CSC(N)=N1,"human, plasma","oral, 150 mg, single dose",1.5 h
CC(C)(C)OC[C@@H]1C(=O)NCCN1C(=O)C[C@H](N)Cc1cc(F)c(F)cc1F,"male human, plasma","oral, 5 mg, multiple doses, steady state",2 h
CO[C@@H]1[C@H](OC(=O)N2CC(CCN3CCOCC3)C2)CC[C@]2(CO2)[C@H]1[C@@]1(C)O[C@@H]1CC=C(C)C,"human, plasma","subcutaneous, 4.8 mg, single dose, healthy volunteers",0.25 h
Cn1cc(-c2ccc(S(=O)(=O)[C@@H]3C[C@@H](C(=O)NC4(C#N)CC4)N(C(=O)C4(C(F)(F)F)CC4)C3)c(C(F)(F)F)c2)cn1,"human, plasma","oral, 3 mg, single dose, fasted, healthy volunteers",5 h
C[C@@H](Nc1cc(F)cc(F)c1)c1cc(C(=O)N(C)C)cc2c(=O)cc(N3CCOCC3)oc12,"human, plasma","oral, 240 mg, single dose, patients",1.75 h
CC(C)[C@H](N)C(=O)NCCCS(=O)(=O)O,"human, plasma","oral, 171 mg, multiple doses, twice daily, fasted",0.5 h
Nc1cc(C(F)(F)F)c(-c2cc(N3CCOCC3)nc(N3CCOCC3)n2)cn1,"human, plasma","oral, 100 mg/day, patients",1.5 h
CC(C)[C@](O)(c1ccc2cc(OC(F)F)c(OC(F)F)cc2c1)c1c[nH]nn1,"female human, plasma","oral, 750 mg, single dose",3 h
Cc1nc(-c2cn3c(n2)-c2ccc(-c4cnn(C(C)(C)C(N)=O)c4)cc2OCC3)n(C(C)C)n1,"human, plasma","oral, 2 mg, patients",3.97 h
CCc1nc2c(C)cc(N3CCN(CC(=O)N4CC(O)C4)CC3)cn2c1N(C)c1nc(-c2ccc(F)cc2)c(C#N)s1,"human, plasma","oral, 600 mg, single dose, fed, healthy volunteers",3.5 h
NS(=O)(=O)NCCNc1nonc1C(=NO)Nc1ccc(F)c(Br)c1,"human, plasma","oral, 100 mg, multiple doses, twice daily, steady state, patients",2 h
CC(C)n1cc(C#N)c2cc(-n3cc(C(=O)O)cn3)ccc21,"human, plasma","oral, 50 mg, single dose, fasted, healthy volunteers",3 h
O=C(Nc1c(Cl)cncc1Cl)c1ccc(OC(F)F)c(OCC2CC2)c1,"human, plasma","oral, 0.25 mg, single dose",0.75 h
CC(C)n1nc(-c2ccc3oc(N)nc3c2)c2c(N)ncnc21,"human, plasma","oral, 3 mg, multiple doses, once daily, patients",0.97 h
COc1ccc([C@@H]2CN(C(=O)[C@@H](O)CO)C[C@@]2(C)[C@@H](C)O)cc1OC1CN(c2ccc(C)cn2)C1,"human, plasma","oral, 0.1 mg, single dose, healthy volunteers",1 h
CO[C@H]1/C=C\C=C(/C)C(=O)NC2=CC(=O)C(NCCN(C)C)=C(C[C@@H](C)C[C@H](OC)[C@H](O)[C@@H](C)/C=C(\C)[C@@H]1OC(N)=O)C2=O,"human, plasma","intravenous, 12 mg/m², patients, infusion",1 h
CS(=O)(=O)CCC#N,"human, plasma","oral, 300 mg, single dose, fasted",1.5 h
CC(C)(O)c1ccccc1-c1ccc2[nH]c(/C=C/c3ccc(C(F)(F)F)cc3)nc2c1,"male human, plasma","oral, 30 mg, single dose, fasted",3.03 h
CCO[C@H]1CCN(Cc2c(OC)cc(C)c3[nH]ccc23)[C@H](c2ccc(C(=O)O)cc2)C1,"human, plasma","oral, 200 mg, multiple doses, twice daily, patients",2 h
